Source: ChEMBL document CHEMBL1129050, “Correlation of anti-HIV potency with lipophilicity in a series of cosalane analogs having normal alkenyl and phosphodiester chains as cholestane replacements” (J Med Chem, 1996)

How the values were obtained:
CEM-SS [1] = experiment: Effective concentration against HIV-1RF induced cytopathicity in CEM-SS cells; format: functional, cell-based; settings: Homo sapiens
How it was run: (§1)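 CEM-SS cells (5000/well) infected with thawed HIV-1 RF stock at MOI 0.01 in the presence of serially diluted compound (as ammonium salts); 37 °C, 5% CO₂, 6 days. Supernatant assayed for RT activity, p24 and/or infectious virus; cell protection from cytopathic effect read by XTT. EC₅₀ averaged from at least two determinations; compounds tested up to […].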

CEM-SS [2] = experiment: Cytotoxic concentration against mock-infected CEM-SS cells; format: functional, cell-based; settings: Homo sapiens
How it was run: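 Uninfected (mock-infected) CEM-SS cells, exponentially growing, seeded at 5000 cells/well with serially diluted compound (tested as ammonium salts) in complete medium; 37 °C, 5% CO₂, 6 days. Growth/viability by XTT assay; IC₅₀ = 50% cytotoxic concentration, averaged from at least two determinations.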

CEM-SS [3] = experiment: Effective concentration against HIV-1RF induced cytopathicity in CEM-SS cells; No antiviral uM; format: functional, cell-based, Homo sapiens; how it was run: as §1
CEM-SS [4] = experiment: Effective concentration against HIV-1RF induced cytopathicity in CEM-SS cells; No antiviral activity was observed at concentrations uM; format: functional, cell-based, Homo sapiens; how it was run: as §1

Compound	EC50 (CEM-SS [1]) [µM]	IC50 (CEM-SS [2]) [µM]	EC50 (CEM-SS [3])	EC50 (CEM-SS [4])
O=C(O)c1cc(Cc2cc(Cl)c(O)c(C(=O)O)c2)cc(Cl)c1O	329	> 364		
O=C(O)c1cc(C(=CCC23CC4CC(CC(C4)C2)C3)c2cc(Cl)c(O)c(C(=O)O)c2)cc(Cl)c1O		105	Not Active	
CCCCCCCCCCCCCCCC=C(c1cc(Cl)c(O)c(C(=O)O)c1)c1cc(Cl)c(O)c(C(=O)O)c1	19.8	> 35		
CCCCCCCCCCCCCCCCCCOP(=O)(O)OCCC=C(c1cc(Cl)c(O)c(C(=O)O)c1)c1cc(Cl)c(O)c(C(=O)O)c1		74	Not Active	
CCCCCCCCCCCCCCCCOP(=O)(O)OCCC=C(c1cc(Cl)c(O)c(C(=O)O)c1)c1cc(Cl)c(O)c(C(=O)O)c1		84	Not Active	
CCCCCCCCCC=C(c1cc(Cl)c(O)c(C(=O)O)c1)c1cc(Cl)c(O)c(C(=O)O)c1	43.2	> 49		
CCCCCC=C(c1cc(Cl)c(O)c(C(=O)O)c1)c1cc(Cl)c(O)c(C(=O)O)c1		> 95		Not Active
CCCCCCCC/C=C\CCCCCCCCOP(=O)(O)OCCC=C(c1cc(Cl)c(O)c(C(=O)O)c1)c1cc(Cl)c(O)c(C(=O)O)c1	49	61.3		
CCCCC/C=C\C/C=C\CCCCCCCCOP(=O)(O)OCCC=C(c1cc(Cl)c(O)c(C(=O)O)c1)c1cc(Cl)c(O)c(C(=O)O)c1	51.8	86		
CC(C)CCCC(C)[C@H]1CC[C@H]2[C@@H]3CCC4C[C@@H](CCC=C(c5cc(Cl)c(O)c(C(=O)O)c5)c5cc(Cl)c(O)c(C(=O)O)c5)CC[C@]4(C)[C@H]3CC[C@]12C (some centres undefined)	3	> 300		
CCCCCCCCCCCCCCCCCCCCCCCCCCCCCC=C(c1cc(Cl)c(O)c(C(=O)O)c1)c1cc(Cl)c(O)c(C(=O)O)c1	13.1	> 220		
CCCCCCCCCCCCCCOP(=O)(O)OCCC=C(c1cc(Cl)c(O)c(C(=O)O)c1)c1cc(Cl)c(O)c(C(=O)O)c1		101	Not Active	
